MT stabilize HCS: microtubule stabilizers in HeLa cells, primary screen, imaging, high-content imaging. 0.83% of 200,000 active. HeLa tubulin immunostaining HCS, 24 h; share of cells brighter than vehicle mean+2SD. AID 2205, 2009. % tubulin-high responders, % at 10 µM;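 active means plate Z-score above 3 for both tubulin-high and condensed-nucleus cell shares, with cell loss under 80%, at 10 µM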;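 further: anti alpha tubulin signal scored within the nucleus-defined area of each cell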
RAM network inh: inhibitors of the yeast RAM network, primary screen, dse1pr::URA3 reporter, 5-FOA selection. inhibition, % at 50 µM. S. cerevisiae dse1pr::URA3 reporter, 5-FOA growth OD615, 2 d; analog-sensitive cbk1-as2 kinase mutant strain. 1.8% of 190,000 active. AID 868, 2007;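 active means inhibition above a set limit, 3 SD over mean compound inhibition, cut at about 8.4% in these data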;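 further: 0% = DMSO-only wells with no growth and 100% = 10 µM 1-NA-PP1 full growth; inhibition rescues growth on 5-FOA so higher OD means more RAM inhibition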
HMGR II inh: inhibitors of E. faecalis class II HMGR, primary screen, biochemical, Enterococcus faecalis; HMG-CoA reductase (Enterococcus faecalis, mvaE); purified E. faecalis HMGR, NADPH absorbance 340 nm kinetic; inhibition, % at 10 µM; 0.41% of 190,000 active; AID 1066, 2008;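 active means inhibition above a set limit, the median over all tested compounds plus 3 SD, cut at about 9.5% in these data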;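 further: enzyme runs in reverse so mevalonate oxidation gives rising NADPH absorbance; 0% = complete reaction with DMSO and 100% = background rate lacking mevalonate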
Yeast life ext: compounds extending yeast replicative lifespan, primary screen, S. cerevisiae, OD615; S. cerevisiae growth with nicotinamide; deaD strain in restrictive glucose medium; inhibition of the nicotinamide effect, % at 10 µM; 0.68% of 130,000 active; AID 775, 2007;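 active means inhibition above a set limit, placed 3 SD over the median of all compounds, cut at about 26% in these data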;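 further: 0% = nicotinamide-treated wells and 100% = cells grown without nicotinamide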
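Measured by: optical density (absorbance) at 615 nm; System: modified budding yeast, DeaD strain; Medium: restrictive CSMM-D dextrose medium; Timing: 4 h preincubation then 48 h treatment at 30 °C.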
b-catenin transl: modulators of beta-catenin nuclear translocation, primary screen, imaging, HeLa cells, immunofluorescence, high-content | nuclear translocation activity, % at 5 µM | 0.3% of 190,000 active;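 active means nuclear translocation activity above 50% at 5 µM, with a well cell count of 50 or more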;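 further: per-cell ratio of nuclear to cytoplasmic median beta-catenin stain intensity; plate controls were DMSO negative control for no effect and GSK-3 inhibitor IX positive control for full effect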
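test system = HeLa cells, endogenous beta-catenin | dosing = single 5 µM dose plus 0.02–20 µM confirmation series | times = compound treatment 24 h, 37°C, 5% CO2 | technique = beta-catenin immunofluorescence imaging with DAPI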
Yeast growth inh: growth inhibitors of yeast BB579 in restrictive medium, primary screen, yeast lifespan-shortening project, S. cerevisiae. OD615, 48 h. inhibition, % at 10 µM. 0.51% of 140,000 active. AID 804, 2007;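 active means inhibition above a set limit, 3 SD over the mean compound inhibition, cut at about 44% in these data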
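Material: Saccharomyces cerevisiae DeaD strain BB579, replicative lifespan model yeast; buffer or medium: CSMM-D restrictive synthetic medium containing dextrose (glucose); compound: 10 µM single dose, DMSO 0.25%; timing: 48 h compound exposure at 30 °C after 4 h preincubation; signal: turbidity as optical density at 615 nm; benchmarks: positive control amphotericin B 10 µg/mL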
* marks the source's active call; other numbers are inactive results; · = not tested or not shown. A selection: hits, their analogues and other compounds. The true share with any hit is near 3.5%.

SMILES	MT stabilize HCS	RAM network inh	HMGR II inh	Yeast life ext	b-catenin transl	Yeast growth inh
O=c1c2c(nc3n1CCS3)c1cc(F)ccc1n2Cc1cc(=O)n2cc(Cl)ccc2n1	·	·	·	·	0.7	·
CC1(C)Cc2nc3sc4c(SCC(=O)NCc5ccco5)ncnc4c3cc2CO1	28.6*	0.1	-5.7	-11.1	59.3*	-26.8
COc1cc2c(cc1NC(=O)COC(=O)[C@@H](NS(=O)(=O)c1cccc(Cl)c1)C(C)C)oc1ccccc12	2.7	6.2	-5.9	-2.7	2.8	-37.2
CN=c1scc(-c2ccc(F)cc2)n1/N=C/c1ccc(O)c(O)c1	4.5	4.2	3.0	·	·	·
O=c1c2c3c(sc2nc(NCCO)n1CCc1ccccc1)CCCCC3	19.2*	5.9	-1.7	-9.8	31.6	-8.8
Cc1nc(NC(=O)c2ccc(Cl)cc2)sc1-c1csc(Nc2cccc(F)c2)n1	39.9*	7.2	-2.9	-18.9	5.5	-39.0
CCCCCCOc1ccc(-c2ccc(C#N)cn2)cc1	1.8	10.3*	-1.0	-15.3	-0.4	-76.3
COc1ccc(N2C(=O)N(Cc3cccc(F)c3)c3ccccc3S2(=O)=O)cc1	2.8	8.8*	-2.2	·	2.0	·
CCC(=Nc1ccc(N)cc1)C1=C(O)C(C(=O)OC)C(C)(C)CC1=O (stereo not drawn)	3.5	2.8	-7.4	30.2*	1.0	-7.9
CCOC(=O)C1=C(COc2ccc(F)cc2Cl)NC(=O)NC1c1cc(C)ccc1C (stereo not drawn)	3.2	4.0	23.9*	-4.6	-2.1	-38.0
CCOc1cc(N2CCOCC2)c(OCC)cc1NS(=O)(=O)c1ccc(Cl)s1	39.8*	1.9	-9.5	2.1	9.5	-44.0
CCc1ccc(NC(=O)N(Cc2ccco2)C(C)c2cccs2)cc1 (stereo not drawn)	2.1	11.0*	-1.3	-19.3	-1.6	-35.0
COc1ccc(C(=O)C2CCCN(Cc3cccc4c3OCO4)C2)cc1OC (stereo not drawn)	2.4	-0.1	-2.0	·	1.4	·
CCC(C)NC(=O)CCc1nc2ccccc2n1-c1ccccc1 (stereo not drawn)	5.9	1.1	-5.3	2.9	1.0	-15.7
O=c1cc(N2CCC3(CC2)OCCO3)[nH]c(=O)n1C1CCCCC1	3.0	-0.5	-0.8	-0.4	-4.4	-30.2
CSc1ccc(/C=N/NC(=O)c2ccc(C)c(C)c2)cc1	23.9*	-0.1	1.5	-3.4	1.1	-44.1
CN(c1ccccc1)S(=O)(=O)c1cccc(NC(=O)C2CC(=O)N(Cc3ccccc3)C2)c1 (stereo not drawn)	·	·	·	·	0.1	·
CCOC(=O)/C(C#N)=C/Nc1ccccc1OC(F)(F)F	·	·	·	·	0.1	·
COC(=O)C1=C(O)C(C(=O)OC)C(c2ccc(C)cc2)C(C#N)(C#N)C1c1ccc(C)cc1 (stereo not drawn)	1.7	8.5*	0.3	·	-2.3	-35.4
COc1ccc(C=C(c2ccc(OC)cc2)c2ccc(OC)cc2)cc1	3.0	8.5*	-5.5	-1.8	-1.4	-66.8
CC(=O)Nc1ccc(-c2nnc(SCc3c(C)cc(C)cc3C)n2C)cc1	1.6	8.5*	-1.1	-2.8	·	-2.9
COc1ccc(S(=O)(=O)N(C(=O)c2ccncc2)c2ccc3oc4c(c3c2)CCCC4)cc1	22.4*	3.7	-3.6	3.7	-0.7	-45.7
CCOc1ccc(NC(=O)CCC(=O)NNC(=O)Nc2ccc(Cl)cc2)cc1	8.3	4.6	-0.8	·	-1.5	·
CCOCCCNC(=O)c1ccc(OC)cc1	1.9	-0.2	-0.6	-9.8	-1.2	-7.3
COc1cc(-c2onc3ccc(Br)cc23)cc(OC)c1OC	7.7*	3.6	1.1	·	32.6	·
SMILES	MT stabilize HCS	RAM network inh	HMGR II inh	Yeast life ext	b-catenin transl	Yeast growth inh
CC(C)(C)n1ncc2c(=O)n(CC(=O)NCc3ccc(F)cc3)cnc21	47.0*	0.2	-5.0	-1.8	-0.4	-27.5
S=C(NCCc1ccccc1)N/N=C/c1ccccc1Cl	5.2	1.2	-5.3	-2.0	-1.4	-26.2
Cc1ccc(S(=O)(=O)ON2C(=O)c3cccc4cccc(c34)C2=O)cc1	2.1	2.0	2.1	33.9*	-1.9	-38.7
CC(=O)Nc1nc(-c2cc([N+](=O)[O-])cs2)cs1	3.1	1.7	-5.3	·	-0.3	·
CCC1(CC)Cc2ccccc2C(Nc2c(C)n(C)n(-c3ccccc3)c2=O)=N1	0.8	1.8	-5.0	-9.3	0.1	-36.9
Cc1ccc(OC(=O)CCN2C(=O)c3ccccc3C2=O)cc1C	2.8	2.5	1.8	·	-0.6	·
COc1ccc(-c2cc(C(F)F)n3ncc(C(=O)N4CCc5ccccc54)c3n2)cc1	25.6*	1.6	-4.4	·	6.2	·
CC(=C1C(=O)c2ccccc2C1=O)N1CCN(CCN=CC2=C(O)CC(C)(C)CC2=O)CC1	2.1	-1.8	4.2	34.3*	·	-18.6
Cc1ccccc1-n1c(SCC(=O)N/N=C/c2sccc2C)nc2ccccc2c1=O	14.2*	3.5	-3.6	1.4	0.5	-26.5
Cc1ccc(CNC(=O)C(C)OC(=O)c2ccco2)cc1 (stereo not drawn)	3.2	0.3	0.6	39.5*	-8.0	-10.4
O=C(/C=C/c1ccc(O)c(O)c1)c1ccc(S(=O)(=O)N2CCCCCC2)cc1	1.3	9.4*	-3.9	1.2	-0.7	-31.9
c1ccc(-n2cnc3cc(NCc4cccs4)ccc32)cc1	40.9*	-0.1	-5.0	-19.6	8.1	-22.0
O=C(CCCCCCCC(=O)c1ccccc1)c1ccccc1	0.6	0.0	-1.8	·	3.0	·
CS(=O)(=O)N1N=C(c2cccs2)CC1c1ccc(Cl)o1 (stereo not drawn)	3.4	3.2	-4.7	·	0.1	·
CCOC(=O)CSC1=C(C#N)C(c2ccc(C)cc2)C(C(=O)OC)C(=O)N1 (stereo not drawn)	0.5	3.0	0.0	7.2	-14.4	-60.4
Cc1ccc(NC(=O)NNC(=O)C2CCN(Cc3ccc(F)cc3Cl)CC2)cc1	1.3	0.8	-4.7	·	0.1	·
COc1ccc(-c2nc3ccccc3c(=O)n2N)cc1	1.7	0.8	-1.5	-21.9	2.0	-4.4
O=S(=O)(c1ccc2ncn(O)c2c1)N1CCOCC1	2.9	-0.1	-1.0	·	1.2	·
COc1ccccc1N(CN1CCCC1=O)C(=O)c1c(F)cccc1F	2.9	1.8	6.5	103.3*	-2.4	-22.4
CCn1c(=O)c2c(n3c(=S)[nH]nc13)-c1ccccc1CC21CCCCC1	1.3	4.0	0.8	·	-0.7	·
O=c1[nH]c(=O)n(Cc2ccco2)c2c1C(C(F)(F)F)(C(F)(F)F)N=C(c1ccc(F)cc1)N2	2.2	8.8*	-1.0	2.5	-0.6	-62.6
CCOC(=O)C(NC(=O)NCc1cccc(C(F)(F)F)c1)(OCC)C(F)(F)F (stereo not drawn)	4.3	1.1	-0.4	5.3	1.2	-26.3
Cc1nc2ccccc2c2oc(C(=O)NC3CC3)cc12	2.4	0.3	-1.7	-3.7	·	-60.9

Screening data: PubChem BioAssay, several laboratories
